The results in this text go back to ChEMBL document CHEMBL1124185, “Studies on some derivatives of oxamniquine” (1988).

Type in all cases: functional
In test [1] the test system is Schistosoma mansoni. The test can be described thus: Percent [3H]uridine incorporation relative to control at 50 ug/mL against hycanthone-sensitive schistosomes (% worms surviving in culture). The method in brief: (§1)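 Hycanthone-sensitive Schistosoma mansoni worms exposed to compound in vitro. [3H]uridine incorporation into the worms was measured and expressed relative to untreated controls. Worm survival in culture was scored in parallel.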

For test [2], the system named is Schistosoma mansoni. Put plainly: Percent [3H]uridine incorporation relative to controls for a dose of 75 ug/mL against hycanthone-resistant schistosomes.
The test system of test [3] is Schistosoma mansoni. Put plainly: Percent [3H]uridine incorporation relative to controls for a dose of 50 ug/mL against hycanthone-resistant schistosomes.
The test system of test [4] is Schistosoma mansoni. Put plainly: Percent [3H]uridine incorporation relative to controls for a dose of 100 ug/mL against hycanthone-sensitive schistosomes.(% warms surviving in culture). The method in brief:
as §1

The test system of test [5] is Schistosoma mansoni. The test can be described thus: Percent [3H]uridine incorporation relative to controls for a dose of 100 ug/mL against hycanthone-resistant schistosomes.
The subject of test [6] is Schistosoma mansoni. Put plainly: Percent [3H]-uridine incorporation relative to controls for a dose of 100 ug/mL against hycanthone-sensitive schistosomes (% warms surviving in culture). The method in brief:
as §1

The mark [7] stands for this setting: in the assay text read “at 75 ug/mL” for “at 50 ug/mL”.

In the case of `CC(C)NCC1CCc2cc(/C=N/NS(=O)(=O)c3ccc([N+](=O)[O-])cc3)c([N+](=O)[O-])cc2N1` (stereo not drawn), the Incorporation in the test with Schistosoma mansoni [1] (setting [7]) is given as 49%; with Schistosoma mansoni [2], 96%.
With `Cc1ccc(S(=O)(=O)N/N=C/c2cc3c(cc2[N+](=O)[O-])NC(CNC(C)C)CC3)cc1` (stereo not drawn), the Incorporation was 102% in the test with Schistosoma mansoni [3], 60% in the test with Schistosoma mansoni [1], 32% with Schistosoma mansoni [4] and 100% with Schistosoma mansoni [5].
Take `CNC(=O)OCc1cc2c(cc1[N+](=O)[O-])NC(CNC(C)C)CC2` (stereo not drawn): the Incorporation in the test with Schistosoma mansoni [3] came to 100%; with Schistosoma mansoni [1], 22%; in the test with Schistosoma mansoni [5] it was 100%; with Schistosoma mansoni [6] it was 21%.
Consider `COc1ccc(S(=O)(=O)N/N=C/c2cc3c(cc2[N+](=O)[O-])NC(CNC(C)C)CC3)cc1` (stereo not drawn), for which the Incorporation with Schistosoma mansoni [1] (setting [7]) was 53%; in the test on Schistosoma mansoni [2] it was 106%.
Turning to `Cc1cc(C)c(S(=O)(=O)N/N=C/c2cc3c(cc2[N+](=O)[O-])NC(CNC(C)C)CC3)c(C)c1` (stereo not drawn), the Incorporation in the test with Schistosoma mansoni [3] is 100%; in the test with Schistosoma mansoni [1], 24%; in the test on Schistosoma mansoni [4], 20%; in the test on Schistosoma mansoni [5] it was 100%.
For the compound `CC(C)NCC1CCc2cc(CO)c([N+](=O)[O-])cc2N1` (stereo not drawn) [OXAMNIQUINE], the Incorporation in the test on Schistosoma mansoni [3] was 97%; in the test on Schistosoma mansoni [1], 14%.
